# ChEMBL document CHEMBL3425482, “Structure-guided design and optimization of dipeptidyl inhibitors of norovirus 3CL protease. Structure-activity relationships and biochemical, X-ray crystallographic, cell-based, and in vivo studies” (J Med Chem, 2015)
# What was measured:
# [1] = Inhibition of Norovirus recombinant 3CL protease using Edans-EPDFHLQGPEDLAK-Dabcyl as substrate for 30 mins by fluorometry
# Norovirus = assay: Antiviral activity against Norovirus infected in human HG23 cells; assay type: functional, cell-based
# [2] = target: T1, Neutrophil elastase (Homo sapiens) (UniProt P08246); assay: Inhibition of human neutrophil elastase; conditions: concentration not given here
# T1 sequence (whole entry): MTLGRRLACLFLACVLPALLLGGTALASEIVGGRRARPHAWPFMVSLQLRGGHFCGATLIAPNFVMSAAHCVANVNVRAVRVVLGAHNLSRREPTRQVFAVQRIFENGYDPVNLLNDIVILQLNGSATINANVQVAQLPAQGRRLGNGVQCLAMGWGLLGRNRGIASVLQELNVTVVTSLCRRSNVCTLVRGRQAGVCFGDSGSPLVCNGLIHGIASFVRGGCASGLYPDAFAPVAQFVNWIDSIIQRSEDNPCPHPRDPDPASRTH
# Homo sapiens = organism: Homo sapiens; assay: Inhibition of chymotrypsin (unknown origin); conditions: concentration not given here
# Bos taurus = organism: Bos taurus; assay: Inhibition of bovine trypsin; conditions: concentration not given here
# [3] = target: Prothrombin (Homo sapiens) (UniProt P00734); assay: Inhibition of human thrombin after 10 mins incubation by chromogenic substrate hydrolysis assay
# [4] = target: Coagulation factor X (Homo sapiens) (UniProt P00742); assay: Inhibition of human factor 10a using Pefachrome-tPA substrate; conditions: concentration not given here
# Sequence of Coagulation factor X (Homo sapiens) (P00742 41-179 limits assumed): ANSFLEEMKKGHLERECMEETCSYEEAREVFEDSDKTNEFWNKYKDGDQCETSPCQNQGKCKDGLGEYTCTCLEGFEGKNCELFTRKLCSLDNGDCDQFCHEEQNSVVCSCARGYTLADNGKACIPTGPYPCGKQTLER
# Sequence of Coagulation factor X (Homo sapiens) (P00742 235-488 limits assumed): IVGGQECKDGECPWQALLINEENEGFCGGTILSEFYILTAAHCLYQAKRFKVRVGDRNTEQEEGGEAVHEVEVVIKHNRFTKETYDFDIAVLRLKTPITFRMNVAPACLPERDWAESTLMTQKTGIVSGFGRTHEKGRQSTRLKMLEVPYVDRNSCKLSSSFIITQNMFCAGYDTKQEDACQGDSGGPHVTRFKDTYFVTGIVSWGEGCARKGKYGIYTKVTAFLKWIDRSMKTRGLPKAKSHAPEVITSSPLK
# [5] = target: Plasminogen (Homo sapiens) (UniProt P00747); assay: Inhibition of plasmin (unknown origin); conditions: concentration not given here
# Sequence of Plasminogen (Homo sapiens) (P00747 97-580 limits assumed): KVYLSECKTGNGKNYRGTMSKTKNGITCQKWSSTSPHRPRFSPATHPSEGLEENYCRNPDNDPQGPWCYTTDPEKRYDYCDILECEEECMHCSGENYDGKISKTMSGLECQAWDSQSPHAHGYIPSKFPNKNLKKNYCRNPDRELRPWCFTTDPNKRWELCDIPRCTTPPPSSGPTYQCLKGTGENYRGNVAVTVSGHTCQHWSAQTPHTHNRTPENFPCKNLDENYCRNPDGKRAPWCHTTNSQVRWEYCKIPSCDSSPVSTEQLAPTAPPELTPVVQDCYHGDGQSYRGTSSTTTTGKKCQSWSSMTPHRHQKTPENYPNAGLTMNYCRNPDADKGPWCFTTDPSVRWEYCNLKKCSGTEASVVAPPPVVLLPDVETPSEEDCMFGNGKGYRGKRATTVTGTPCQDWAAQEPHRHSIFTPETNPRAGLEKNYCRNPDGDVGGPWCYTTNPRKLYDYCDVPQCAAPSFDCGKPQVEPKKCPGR
# Sequence of Plasminogen (Homo sapiens) (P00747 581-810 limits assumed): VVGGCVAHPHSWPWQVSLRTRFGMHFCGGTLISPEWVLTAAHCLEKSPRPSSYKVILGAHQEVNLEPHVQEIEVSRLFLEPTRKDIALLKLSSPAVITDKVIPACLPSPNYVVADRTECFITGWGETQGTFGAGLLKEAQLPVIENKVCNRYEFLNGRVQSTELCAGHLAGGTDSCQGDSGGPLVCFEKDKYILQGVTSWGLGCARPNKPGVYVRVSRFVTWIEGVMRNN
# [6] = target: T2, Carboxypeptidase A1 (Homo sapiens) (UniProt P15085); assay: Inhibition of carboxypeptidase A (unknown origin); conditions: concentration not given here
# T2 sequence (whole entry): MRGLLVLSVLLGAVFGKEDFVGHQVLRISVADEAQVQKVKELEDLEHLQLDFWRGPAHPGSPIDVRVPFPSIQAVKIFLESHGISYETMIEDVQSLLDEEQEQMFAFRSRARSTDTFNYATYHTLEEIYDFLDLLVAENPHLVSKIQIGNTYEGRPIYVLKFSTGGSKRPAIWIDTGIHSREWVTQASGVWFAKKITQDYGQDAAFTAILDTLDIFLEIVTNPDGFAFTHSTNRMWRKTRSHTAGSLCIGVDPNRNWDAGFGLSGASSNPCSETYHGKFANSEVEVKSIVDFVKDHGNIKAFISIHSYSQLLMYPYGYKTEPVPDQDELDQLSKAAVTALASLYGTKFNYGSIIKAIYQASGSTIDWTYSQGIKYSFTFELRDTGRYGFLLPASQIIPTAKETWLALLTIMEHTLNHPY
# [7] = Antiviral activity against Murine norovirus 1 infected in mouse RAW264.7 cells assessed as inhibition of viral replication; assay type: functional, cell-based
# Method in brief: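 RAW264.7 mouse macrophages were kept in DMEM with 2–5% FBS. Serially diluted compound (DMSO ≤0.5%) was added to confluent monolayers. Cells were infected immediately with MNV-1 at MOI 0.05–0.1 and held 48 h at 37 °C. After freeze-thaw, virus titres were read by TCID50. EC50 came from nonlinear variable-slope regression of inhibition versus log concentration.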
# [8] = Antiviral activity against Murine norovirus 1 infected in Balb/c mouse assessed as reduction in viral titers in small intestine at 10 mg/kg, ip twice daily started 4 hrs prior to infection measured after 72 hrs post infection; conditions: route intraperitoneal
# [9] = Antiviral activity against Murine norovirus 1 infected in Balb/c mouse assessed as reduction in viral titers in large intestine at 10 mg/kg, ip twice daily started 4 hrs prior to infection measured after 72 hrs post infection; conditions: route intraperitoneal
IC50 [1],EC50 (Norovirus),SMILES,other results
> 10000 nM,> 2000 nM,CS(=O)(=O)NC(=O)[C@H](C[C@@H]1CCNC1=O)NC(=O)[C@H](CC1CCCCC1)NC(=O)OCc1cccc(Cl)c1,–
350 nM,50 nM,O=C[C@H](C[C@@H]1CCNC1=O)NC(=O)[C@H](CC1CCCCC1)NC(=O)OCc1cccc(I)c1,–
900 nM,100 nM,CC(C)C[C@H](NC(=O)OCc1cccc(Cl)c1)C(=O)N[C@H](C=O)C[C@@H]1CCNC1=O,–
6500 nM,150 nM,CCOP(=O)(OCC)C(O)[C@H](C[C@@H]1CCNC1=O)NC(=O)[C@H](CC1CCCCC1)NC(=O)OCc1cccc(Br)c1 (stereo not given in full),inhibition [2]: 63%; inhibition (Homo sapiens): 0%; inhibition (Bos taurus): 1%; inhibition [3]: 0%; inhibition [4]: 6%; inhibition [5]: 13%; inhibition [6]: 0%
400 nM,60 nM,O=C(N[C@@H](CC1CCCCC1)C(=O)N[C@@H](C[C@@H]1CCNC1=O)C(O)S(=O)(=O)O)OCc1ccccc1 (stereo not given in full),–
250 nM,85 nM,O=C(N[C@@H](CC1CCCCC1)C(=O)N[C@@H](C[C@@H]1CCNC1=O)C(=O)C(=O)NC1CC1)OCc1cccc(Cl)c1,–
100 nM,20 nM,O=C[C@H](C[C@@H]1CCNC1=O)NC(=O)[C@H](CC1CCCCC1)NC(=O)OCc1cccc(Cl)c1,inhibition [2]: 15%; inhibition (Homo sapiens): 0%; inhibition (Bos taurus): 5%; inhibition [3]: 0%; inhibition [4]: 1%; inhibition [5]: 0%; inhibition [6]: 12%; EC50 [7]: 80 nM; fold change (FC) [8]: 42.12; fold change (FC) [9]: 7.98
4500 nM,1500 nM,CC(C)(C)OC(=O)Nc1cccc(COC(=O)N[C@@H](CC2CCCCC2)C(=O)N[C@H](C=O)C[C@@H]2CCNC2=O)c1,–
3400 nM,1100 nM,CC(C)C[C@H](NC(=O)OCc1ccccc1)C(=O)N[C@@H](C[C@@H]1CCNC1=O)C(=O)C(=O)NC1CC1,–
> 10000 nM,60 nM,CCOP(=O)(OCC)C(O)[C@H](C[C@@H]1CCNC1=O)NC(=O)[C@H](CC1CCCCC1)NC(=O)OCc1cccc(Cl)c1 (stereo not given in full),inhibition [2]: 86.5%; inhibition (Homo sapiens): 2.4%; inhibition (Bos taurus): 8.8%; inhibition [3]: 0%; inhibition [4]: 0%; inhibition [5]: 15%; inhibition [6]: 14.3%
> 10000 nM,200 nM,N#Cc1cccc(COC(=O)N[C@@H](CC2CCCCC2)C(=O)N[C@H](C=O)C[C@@H]2CCNC2=O)c1,–
5500 nM,300 nM,CC(C)C[C@H](NC(=O)OCc1cccc(Cl)c1)C(=O)N[C@@H](C[C@@H]1CCNC1=O)C(=O)C(=O)NC1CC1,–
710 nM,80 nM,O=C[C@H](C[C@@H]1CCNC1=O)NC(=O)[C@H](CC1CCCCC1)NC(=O)OCc1ccc(Cl)cc1,–
3500 nM,300 nM,O=C(N[C@@H](CC1CCCCC1)C(=O)N[C@@H](C[C@@H]1CCNC1=O)C(=O)C(=O)NC1CC1)OCc1cccc(F)c1,–
> 10000 nM,100 nM,COc1ccccc1COC(=O)N[C@@H](CC1CCCCC1)C(=O)N[C@H](C=O)C[C@@H]1CCNC1=O,–
> 10000 nM,200 nM,CCOP(=O)(OCC)C(O)[C@H](C[C@@H]1CCNC1=O)NC(=O)[C@H](CC1CCCCC1)NC(=O)OCc1ccccc1Cl (stereo not given in full),–

IC50 [1],EC50 (Norovirus),SMILES,other results
300 nM,30 nM,O=C[C@H](C[C@@H]1CCNC1=O)NC(=O)[C@H](CC1CCCCC1)NC(=O)OCc1cccc(Br)c1,inhibition [2]: 26.5%; inhibition (Homo sapiens): 0%; inhibition (Bos taurus): 0%; inhibition [3]: 0%; inhibition [4]: 0%; inhibition [5]: 7%; inhibition [6]: 11.6%
300 nM,60 nM,O=C[C@H](C[C@@H]1CCNC1=O)NC(=O)[C@H](CC1CCCCC1)NC(=O)OCc1ccccc1,–
1500 nM,200 nM,O=C(N[C@@H](CC1CCCCC1)C(=O)N[C@@H](C[C@@H]1CCNC1=O)C(=O)C(=O)NC1CC1)OCc1cccc(Br)c1,–
1200 nM,90 nM,O=C[C@H](C[C@@H]1CCNC1=O)NC(=O)[C@H](CC1CCCCC1)NC(=O)OCc1cccc(F)c1,–
150 nM,40 nM,O=C(N[C@@H](CC1CCCCC1)C(=O)N[C@@H](C[C@@H]1CCNC1=O)C(O)S(=O)(=O)O)OCc1cccc(I)c1 (stereo not given in full),–
5100 nM,150 nM,O=C[C@H](C[C@@H]1CCNC1=O)NC(=O)[C@@H](NC(=O)OCc1cccc(Cl)c1)C1CCCCC1,–
> 10000 nM,> 2000 nM,CCOP(=O)(OCC)C(O)[C@H](C[C@@H]1CCNC1=O)NC(=O)[C@H](CC1CCCCC1)NC(=O)OCc1ccccc1F (stereo not given in full),–
800 nM,80 nM,O=C[C@H](C[C@@H]1CCNC1=O)NC(=O)[C@H](CC1CCCCC1)NC(=O)OCc1ccccc1Cl,–
600 nM,150 nM,O=C[C@H](C[C@@H]1CCNC1=O)NC(=O)[C@H](CC1CCCCC1)NC(=O)OCc1cccc([N+](=O)[O-])c1,–
800 nM,300 nM,CC(C)C[C@H](NC(=O)OCc1ccccc1)C(=O)N[C@@H](C[C@@H]1CCNC1=O)C(O)S(=O)(=O)O (stereo not given in full),–
150 nM,30 nM,O=C(N[C@@H](CC1CCCCC1)C(=O)N[C@@H](C[C@@H]1CCNC1=O)C(O)S(=O)(=O)O)OCc1cccc(Br)c1 (stereo not given in full),–
100 nM,20 nM,O=C(N[C@@H](CC1CCCCC1)C(=O)N[C@@H](C[C@@H]1CCNC1=O)C(O)S(=O)(=O)O)OCc1cccc(Cl)c1 (stereo not given in full),–
1400 nM,150 nM,COc1cccc(COC(=O)N[C@@H](CC2CCCCC2)C(=O)N[C@H](C=O)C[C@@H]2CCNC2=O)c1,–
900 nM,80 nM,O=C[C@H](C[C@@H]1CCNC1=O)NC(=O)[C@H](CC1CCCCC1)NC(=O)OCc1ccccc1F,–
700 nM,70 nM,O=C(N[C@@H](CC1CCCCC1)C(=O)N[C@@H](C[C@@H]1CCNC1=O)C(O)S(=O)(=O)O)OCc1ccccc1Cl (stereo not given in full),–
600 nM,200 nM,CC(C)C[C@H](NC(=O)OCc1ccccc1)C(=O)N[C@H](C=O)C[C@@H]1CCNC1=O,–
